Assay outcomes from PubChem.
Bfl-1 A1 inh: inhibitors of the anti-apoptotic protein A1, read as caspase activation; MEF A1-2A-BIM cells, Caspase-Glo 3/7 luminescence, 3 h; percent of clofoctol response, vehicle zero; caspase activation, % (concentration not given with the values); actives 0.066% (n = 330,000); AID 2462;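 active means over half of replicate activation scores above 10%, or exactly half above 10 with the replicate mean above 10; inconclusive means replicate mean below 10 yet half the replicates above 10; inactive means over half of replicates below 10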
NALP1 yeast inh: blocks the NALP1 inflammasome reconstituted in yeast | S. cerevisiae NALP1/ASC/caspase-1 growth, X-gal OD620, 72 h | inhibition, % at 10 µM | actives 0.61% (n = 280,000) | AID 2071; in the data active means inhibition mostly above about 24%, no sharp cut-off; inactive means mostly below about 32%
T cell modulator: modulates CD8 T cell binding to vesicles; 2C CD8+ T cell-vesicle binding, flow cytometry; hits give low values; actives 0.068% (n = 330,000); AID 2052; response (vesicle binding), % at 7 µM;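 active means response, share of CD8 T cells binding vesicles, and their 90th percentile fluorescence all below set limits, cut at about 80% in these data, passing the limit was not always enough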;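 further: values below 100% mean blocked vesicle binding to the CD8+ T cells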
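Assay system: 2C TCR transgenic mouse naive CD8+ T cells, MACS-purified | Read-out: CD8+ gate FL2 mean fluorescence as % of same-row positive control | Signal: High-throughput flow cytometry with anti-B7-1 and anti-CD8 staining | Timing: Binding step 1.5 h, 37 °C, antibody labelling 20 min, ice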
NLRP3 yeast inh: inhibitors of NALP3 inflammasome in yeast. Yeast reconstituted NLRP3/ASC/caspase-1, beta-gal luminescence, 24 h. inhibition, % at 10 µM. actives 0.39% (n = 330,000). AID 2825;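 active means inhibition of 50% or more; inactive means inhibition below 50%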
NALP3 confirm: confirmation of NALP3 inhibitors in yeast | shares compounds with NLRP3 yeast inh | yeast expressing human NALP3, luminescence | inhibition, % at 10 µM | actives 81% (n = 1,300) | AID 435006; in the data active means inhibition above about 48%
Casp1-ASC yeast: caspase-1-ASC yeast counter-screen hit; shares compounds with NLRP3 yeast inh; actives 66% (n = 1,000); yeast expressing Caspase-1-ASC, luminescence counter screen; inhibition, % at 10 µM; AID 488784
NALP3 yeast rt: retest-confirmed inhibitor of NALP3 in yeast; actives 53% (n = 1,000); yeast expressing human NALP3, luminescence read-out; inhibition, % at 10 µM; shares compounds with NLRP3 yeast inh; AID 488794
A number is an active result; 0 = inactive; ? = inconclusive; - = not tested or not shown; ! = not confirmed by another sample. Shown are actives, neighbours in structure and some others; about 1% of the full set was active somewhere. Unless noted, no stated cut-off is given here; in the data, active means inhibition above about 50%; inactive means the rest.

SMILES	Bfl-1 A1 inh	NALP1 yeast inh	T cell modulator	NLRP3 yeast inh	NALP3 confirm	Casp1-ASC yeast	NALP3 yeast rt
CCOc1ccc2c(c1)C(=O)c1cc(OCC(=O)O)ccc1-2	0	0	0	0	-	-	-
CCOC(=O)C1=Nc2ccccc2C1=[N+]=[N-]	0	75	0	82	89	97	87
O=C(Nc1ccc(-c2cn3ccccc3n2)cc1)c1cccs1	0	0	0	57	76	72	62
NC(=O)CC(NC(=O)Cc1ccc(Br)cc1)c1ccc(N2CCC(Cc3ccccc3)CC2)c([N+](=O)[O-])c1 (stereo not given)	0	-	0	51	80	0	0
O=C(CCNS(=O)(=O)c1ccc(Br)cc1)NCc1ccco1	0	-	0	0	-	-	-
COc1ccc2c(C)cc(SCC(=O)NC3CCCC3)nc2c1	0	-	0	0	-	-	-
Cc1ccc(-n2nnnc2-c2cccs2)cc1[N+](=O)[O-]	0	-	0	0	-	-	-
COc1ccc2nc(SCC(=O)NC3CCCC3)c(C)cc2c1	0	0	0	58	71	53	0
CCCCn1c(-c2csc3c2CCCC3)n[nH]c1=S	0	0	-	54	66	65	55
Cc1ccc(C)c(N2N=C(C(=O)Nc3ccc(N4CCOCC4)cc3)CCC2=O)c1	-	-	-	0	-	-	-
COc1cccc(CNC(=O)CCc2ccc(OC)c(OC)c2)c1	0	0	0	0	-	-	-
COc1cc(-c2nc3ccccc3s2)ccc1O	0	0	0	0	-	-	-
COc1ccc(C(=O)OCC(=O)NC2CCCC2)c(OC)c1	0	0	0	0	-	-	-
Cc1nnc(SCC(=O)N(CCC#N)c2ccc3c(c2)OCCO3)s1	0	-	0	0	-	-	-
COc1ccccc1-c1cc(C(=O)NC2CCCC2)no1	0	0	0	53	50	50	0
COc1cc2c(cc1OC)C(c1cccc(Cl)c1)CC(=O)N2 (stereo not given)	0	0	0	0	-	-	-
CC(C)c1ccc(CC(C)C2C3=C(CCCC3=O)OC3=C2C(=O)CCC3)cc1 (stereo not given)	0	0	0	0	-	-	-
CCN1CCN(S(=O)(=O)c2ccc(Br)s2)CC1	0	0	0	0	-	-	-
CC(=O)NCCC(=O)N1CCCC(N2CCN(c3cccc(Cl)c3)CC2)C1 (stereo not given)	0	0	0	0	-	-	-
O/N=C/c1cc(Br)cc(Br)c1OCc1ccccc1	0	-	-	0	0	-	-
O=C(OCC(=O)N1CCN(C(=O)c2ccco2)CC1)c1cncc(Br)c1	0	-	0	0	-	-	-
O=C(Nc1cccc(O)c1)c1noc2c1CCc1ccccc1-2	0	0	0	63	58	52	57
O=S(=O)(c1ccc(Cl)cc1)N1CCN(c2ncnc3sccc23)CC1	0	-	0	50	52	0	0
O=S(=O)(c1ccc(N2CCN(c3ccc(F)cc3)CC2)cc1)N1CCCC1	0	0	0	0	-	-	-
COc1ccc(CN2CCC(Oc3cc(C(=O)NC4CC4)ccc3OC)CC2)c(O)c1	-	0	0	0	-	-	-
SMILES	Bfl-1 A1 inh	NALP1 yeast inh	T cell modulator	NLRP3 yeast inh	NALP3 confirm	Casp1-ASC yeast	NALP3 yeast rt
CN1CCc2cccc3c2[C@H]1Cc1ccc(O)c(O)c1-3	0	101	0	52!	59	0	0
O=C(O)CCCCCn1c(SCc2cc(=O)n3cc(Cl)ccc3n2)nc2ccsc2c1=O	0	0	0	0	-	-	-
COC(=O)C1C(C(=O)OC)C1(c1ccccc1)c1ccccc1 (stereo not given)	0	0	0	0	0	-	-
CO/N=C/C(=N\Nc1ccc(OC)cc1)C(=O)c1ccc(OC)cc1	0	0	0	0	-	-	-
Cc1nn(C(C)C(=O)c2cccc(Cl)c2)c(C)c1[N+](=O)[O-] (stereo not given)	0	0	0	0	-	-	-
CCCCN(C(=O)CSCC(=O)Nc1ccc(C)cc1)c1c(N)n(CCCC)c(=O)[nH]c1=O	0	-	0	0	-	-	-
O=C(Nc1ccc(NC(=O)c2cccs2)c(Cl)c1)c1cccs1	0	0	0	61	84	64	60
COc1ccc(-c2nc3ccccc3s2)cc1O	0	0	0	73	46	73	64
O=S(=O)(c1ccc(Br)s1)N1CCN(c2ccc(F)cc2)CC1	0	0	0	55	65	0	0
Nc1ncc(Br)cc1S(=O)(=O)N1CCCCCC1	0	0	0	53	59	56	0
CCOC(=O)c1c(NC(=O)CSc2nnc(C)o2)sc(C)c1C	0	-	0	52	54	0	0
COc1ccc(OC)c(NC(=O)COC(=O)CCc2ccc(S(=O)(=O)N3CCOCC3)cc2)c1	0	-	0	0	-	-	-
Cc1ccc(NC(=O)c2noc3c2CCc2ccccc2-3)cc1	0	0	0	0	-	-	-
NS(=O)(=O)c1ccc(N2CCOCC2)c(C(=O)NCCCSc2ccccc2)c1	0	-	0	0	-	-	-
O=C(/C=C/c1ccnc2ccccc12)c1cccs1	0	0	0	53	73	-	-
O=S(=O)(c1cnc(Cl)c(Br)c1)N1CCCCCC1	0	0	0	53	55	0	0
CCN(CC)CCCN(C(=O)c1ccco1)c1nc(-c2ccc(C)cc2)cs1	0	0	0	0	-	-	-
Clc1ccc(OCCn2cnc3ccccc32)c(Cl)c1	0	0	0	71	62	77	63
CCOC(=O)c1ccc2c(c1)NCc1cccc(OC)c1O2	0	0	0	54	63	0	0
Cc1ccc(C(=O)/C=C/Nc2ccccn2)cc1	0	-	0	53	0	-	-
O=C(CSCc1cnn(-c2ccccc2)c1-n1cccc1)NCc1cccs1	0	0	0	0	-	-	-
CCOC(=O)C1CCN(S(=O)(=O)c2ccc3c4c(cccc24)C(=O)N3CC)CC1	0	-	0	0	-	-	-
Cc1ccc2nc(N3C(=O)CNC3=S)sc2c1	0	0	0	81	61	87	83
C[C@H](CO)N1C[C@H](C)[C@@H](CN(C)C(=O)Nc2ccc3c(c2)OCO3)Oc2ccc(NS(=O)(=O)c3ccc(F)cc3)cc2C1=O	-	-	0	0	-	-	-
CCN(C(=O)c1cc2c(=O)[nH]c3ccc(C)cc3c2s1)c1ccc(F)cc1	0	0	0	0	-	-	-
SMILES	Bfl-1 A1 inh	NALP1 yeast inh	T cell modulator	NLRP3 yeast inh	NALP3 confirm	Casp1-ASC yeast	NALP3 yeast rt
CC(=O)N1CCN(c2ccc(S(=O)(=O)N3CCOCC3)cc2[N+](=O)[O-])CC1	0	-	0	0	-	-	-
O=C(N/N=C/c1ccc[nH]1)c1ccccc1OCc1ccc(F)cc1	0	-	0	0	-	-	-
COC(=O)/C=C1\C(=O)N(c2nc3ccc(OC)cc3s2)C(=S)N1c1ccc(F)cc1	0	0	0	0	-	-	-
O=S1(=O)Nc2c(ccc3cccnc23)-c2ccccc21	0	0	0	70	86	98	91
Cc1csc2c(N3CCN(S(=O)(=O)c4ccc(Cl)cc4)CC3)ncnc12	0	0	0	68	55	0	0
COc1ccc(-n2nnnc2S(=O)(=O)CC(=O)N2CCCCC2)cc1	0	0	0	57	62	63	0
COc1ccc(OC)c(Nc2cc(-c3ccccc3)nc(N)n2)c1	0	0	0	0	0	0	0
